In ChEMBL document CHEMBL1148112, “Inhibition of tumor-promoting effects by poricoic acids G and H and other lanostane-type triterpenes and cytotoxic activity of poricoic acids A and G from Poria cocos” (J Nat Prod, 2002):

Key:
Raji [1] = assay: Inhibition of 12-O-tetradecanoylphorbol-13-acetate induced EBV-early antigen activation in human Raji cells assessed as EA activation at 1000 molar ratio after 48 hrs by indirect immunofluorescence method relative to TPA; format: cell-based; set-up: scale not given: the % may be the effect or the level left; details: human gammaherpesvirus 4
Outline: (§1)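 Raji cells (EBV genome-carrying, nonproducer) at 1 × 10^6/mL in 10% FBS RPMI 1640, incubated 37 °C for 48 h with n-butyric acid (4 mM) plus 32 pmol TPA (20 ng/mL), compound added in DMSO. EA-positive cells detected by indirect immunofluorescence using NPC patient sera; at least 500 cells counted, run twice, expressed relative to butyric acid + TPA control.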

Raji [2] = assay: Inhibition of 12-O-tetradecanoylphorbol-13-acetate induced EBV-early antigen activation in human Raji cells assessed as EA activation at 500 molar ratio after 48 hrs by indirect immunofluorescence method relative to TPA; format: cell-based; set-up: scale not given: the % may be the effect or the level left; details: human gammaherpesvirus 4; outline: as §1
Raji [3] = assay: Inhibition of 12-O-tetradecanoylphorbol-13-acetate induced EBV-early antigen activation in human Raji cells assessed as EA activation at 100 molar ratio after 48 hrs by indirect immunofluorescence method relative to TPA; format: cell-based; details: human gammaherpesvirus 4; outline: as §1
Raji [4] = assay: Inhibition of 12-O-tetradecanoylphorbol-13-acetate induced EBV-early antigen activation in human Raji cells assessed as EA activation at 10 molar ratio after 48 hrs by indirect immunofluorescence method relative to TPA; format: cell-based; details: human gammaherpesvirus 4; outline: as §1
[5] = Cytotoxicity against human Raji cells assessed as cell viability at 1000 molar ratio; format: cell-based; details: read-out: Activity
[6] = Growth inhibition of human NCI60 cells after 48 hrs by sulforhodamine B assay; format: functional; details: NCI60, 48 h
Outline: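 NCI 60-cell panel (lung, colon, melanoma, renal, ovarian, brain, leukemia), continuous 48 h exposure, at least five 10-fold dilutions from a top concentration of 10^-4 M; cell growth estimated by sulforhodamine B protein staining.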

## C=C(CC[C@@H](C(=O)O)[C@H]1[C@H](O)C[C@@]2(C)C3=CC[C@H]4C(C)(C)[C@H](O)CC[C@]4(C)C3=CC[C@]12C)C(C)C
Raji [1]
  Activity: 0%
Raji [2]
  Activity: 25.5%
Raji [3]
  Remaining EA activation relative to TPA control: 67%
Raji [4]
  EA activation relative to TPA control: 93.8%
[5]
  viability at 1000 molar ratio: 70%

## C=C(CC[C@@H](C(=O)O)[C@H]1[C@H](O)C[C@@]2(C)C3=CC[C@H]4C(C)(C)[C@H](O)CC[C@]4(C)C3=CC[C@]12C)C(C)(C)O
Raji [1]
  Activity: 0%
Raji [2]
  Activity: 13.2%
Raji [3]
  Remaining EA activation relative to TPA control: 51.6%
Raji [4]
  EA activation relative to TPA control: 79.4%
[5]
  viability at 1000 molar ratio: 70%

## CC1=C(/C=C/C(C)=C/C=C/C(C)=C/C=C/C=C(C)/C=C/C=C(C)/C=C/C2=C(C)CCCC2(C)C)C(C)(C)CCC1
Raji [1]
  Activity: 8.6%
Raji [4]
  EA activation relative to TPA control: 100%

## C=C(CC[C@@H](C(=O)O)[C@H]1[C@H](O)C[C@@]2(C)C3=CC[C@H]4C(C)(C)[C@@H](O)CC[C@]4(C)C3=CC[C@]12C)C(C)C [DEHYDROTUMULOSIC ACID]
Raji [1]
  Activity: 0%
Raji [2]
  Activity: 22.7%
Raji [3]
  Remaining EA activation relative to TPA control: 64.9%
Raji [4]
  EA activation relative to TPA control: 90.5%
[5]
  viability at 1000 molar ratio: 70%

## COC(=O)[C@]1(C)CCC[C@]2(C)c3ccc(C(C)C)cc3CC[C@@H]12 [METHYL DEHYDROABIETATE]
Raji [1]
  Activity: 0%
Raji [2]
  Activity: 23.2%
Raji [3]
  Remaining EA activation relative to TPA control: 68.3%
Raji [4]
  EA activation relative to TPA control: 91.6%
[5]
  viability at 1000 molar ratio: 60%

## C=C(CC[C@@H](C(=O)O)[C@H]1[C@H](O)C[C@@]2(C)C3=CC[C@H]4C(C)(C)C(=O)CC[C@]4(C)C3=CC[C@]12C)C(C)C [POLYPORENIC ACID B]
Raji [1]
  Activity: 0%
Raji [2]
  Activity: 26.3%
Raji [3]
  Remaining EA activation relative to TPA control: 68.7%
Raji [4]
  EA activation relative to TPA control: 92.6%
[5]
  viability at 1000 molar ratio: 70%

## C=C(CC[C@@H](C(=O)O)[C@H]1[C@H](O)C[C@@]2(C)C3=CC[C@@H](C(=C)C)[C@](C)(CCC(=O)O)C3=CC[C@]12C)C(C)C [PORICOIC ACID A]
Raji [1]
  Activity: 0%
Raji [2]
  Activity: 18.5%
Raji [3]
  Remaining EA activation relative to TPA control: 58.9%
Raji [4]
  EA activation relative to TPA control: 83.8%
[5]
  viability at 1000 molar ratio: 70%
[6]
  GI50: 15 µM

## C=C(C)[C@@H]1CC=C2C(=CC[C@]3(C)[C@@H]([C@@H](CCC=C(C)C)C(=O)O)[C@H](O)C[C@@]23C)[C@@]1(C)CCC(=O)O [PORICOIC ACID B]
Raji [1]
  Activity: 0%
Raji [2]
  Activity: 14.3%
Raji [3]
  Remaining EA activation relative to TPA control: 54%
Raji [4]
  EA activation relative to TPA control: 80.7%
[5]
  viability at 1000 molar ratio: 70%

## C=C(C)[C@@H]1CCC2=C(CC[C@]3(C)[C@@H]([C@@H](CCC=C(C)C)C(=O)O)[C@H](O)C[C@@]23C)[C@@]1(C)CCC(=O)O [PORICOIC ACID G]
Raji [1]
  Activity: 0%
Raji [2]
  Activity: 16%
Raji [3]
  Remaining EA activation relative to TPA control: 55.9%
Raji [4]
  EA activation relative to TPA control: 82.8%
[5]
  viability at 1000 molar ratio: 70%

## C=C(CC[C@@H](C(=O)O)[C@H]1[C@H](O)C[C@@]2(C)C3=C(CC[C@]12C)[C@@](C)(CCC(=O)O)[C@H](C(=C)C)CC3)C(C)C [PORICOIC ACID H]
Raji [1]
  Activity: 0%
Raji [2]
  Activity: 15.7%
Raji [3]
  Remaining EA activation relative to TPA control: 53.8%
Raji [4]
  EA activation relative to TPA control: 80.8%
[5]
  viability at 1000 molar ratio: 70%

## C=C(CC[C@@H](C(=O)O)[C@H]1[C@H](O)C[C@@]2(C)C3=C(CC[C@]12C)[C@@]1(C)CC[C@H](O)C(C)(C)[C@@H]1CC3)C(C)C [TUMULOSIC ACID]
Raji [1]
  Activity: 0%
Raji [2]
  Activity: 22.7%
Raji [3]
  Remaining EA activation relative to TPA control: 64.9%
Raji [4]
  EA activation relative to TPA control: 90.5%
[5]
  viability at 1000 molar ratio: 70%
